# Assay results reported in ChEMBL document CHEMBL4715756, “Nitrotriazole-based acetamides and propanamides with broad spectrum antitrypanosomal activity” (Eur J Med Chem, 2016).
# Active and inactive are the calls of the source. The rule behind the calls is not given here.
# How the values were obtained:
# [1] = tested on: Trypanosoma brucei rhodesiense; test: Substrate activity at Trypanosoma brucei rhodesiense recombinant His-tagged type 1 nitroreductase assessed as enzyme specific activity using NADH at 100 uM by spectrophotometrically
# In short: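 Purified recombinant his-tagged TbNTR. Each nitrotriazole substrate at 100 µM with NADH 100 µM. NADH oxidation followed spectrophotometrically at 340 nm. Specific activity given as nmol NADH oxidized min^-1 mg^-1 protein, mean of three experiments ± SD.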
# [2] = Dissociation constant, pKa of the compound
# in vitro [3] = conditions: rat, L6 cells versus Leishmania donovani MHOM/ET/67/L82
# Trypanosoma cruzi [4] = test: Anti-chagasic activity against Trypanosoma cruzi Brazil trypomastigotes expressing firefly luciferase infected in BALB/c mouse assessed as reduction in parasitemia at 15 mg/kg/day, ip measured after 5 days by bioluminescence assay; format: functional, organism-based; conditions: time 5.0 day
# Trypanosoma cruzi [5] = test: Anti-chagasic activity against Trypanosoma cruzi Brazil trypomastigotes expressing firefly luciferase infected in BALB/c mouse assessed as reduction in parasitemia at 15 mg/kg/day, ip measured after 10 days by bioluminescence assay; format: functional, organism-based; conditions: time 10.0 day
# in vitro [6] = conditions: rat, L6 cells versus Trypanosoma cruzi Tulahuen C4
# Trypanosoma cruzi [7] = test: Trypanocidal activity against Trypanosoma cruzi Tulahuen C4 amastigotes infected in rat L6 cells in vitro
# in vitro [8] = conditions: rat
# Trypanosoma cruzi [9] = test: Anti-chagasic activity against Trypanosoma cruzi Brazil trypomastigotes expressing firefly luciferase infected in BALB/c mouse assessed as reduction in parasitemia at 13 mg/kg/day, ip measured after 10 days by bioluminescence assay; format: functional, organism-based; conditions: time 10.0 day
# Trypanosoma cruzi [10] = test: Anti-chagasic activity against Trypanosoma cruzi Brazil trypomastigotes expressing firefly luciferase infected in BALB/c mouse assessed as reduction in parasitemia at 13 mg/kg/day, ip measured after 5 days by bioluminescence assay; format: functional, organism-based; conditions: time 5.0 day
# [11] = Toxicity in Trypanosoma cruzi Brazil trypomastigotes expressing firefly luciferase infected BALB/c mouse assessed toxic symptoms at 13 mg/kg, ip measured after 5 to 10 days; format: organism-based; conditions: in vivo, time 5-10 day
# In short: (§1)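 Same infected Balb/c model: luciferase T. cruzi, 10^5 trypomastigotes. Daily i.p. dosing for 10 days from day 4 post infection at 13 or 15 mg/kg/day, in 2% methylcellulose + 0.5% Tween 80, 5 mice/group. Mice observed for general health and deaths over the treatment period.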
# [12] = Toxicity in Trypanosoma cruzi Brazil trypomastigotes expressing firefly luciferase infected BALB/c mouse assessed mortality at 13 mg/kg, ip measured after 5 to 10 days; format: organism-based; conditions: in vivo, time 5-10 day
# In short: (§2)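 Balb/c mice, 5 weeks old, infected with 10^5 luciferase-expressing Brazil-strain T. cruzi trypomastigotes. From 4 days post-infection, mice were dosed i.p. at 13 mg/kg/day for 10 days in 2% methylcellulose + 0.5% Tween 80 vehicle, 5 mice/group. Animals were observed over treatment, with imaging after 5 and 10 days of dosing.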
# [13] = Toxicity in Trypanosoma cruzi Brazil trypomastigotes expressing firefly luciferase infected BALB/c mouse assessed as healthy appearance at 13 mg/kg, ip measured after 5 to 10 days; format: organism-based; conditions: in vivo, time 5-10 day; in short: as §2
# [14] = Toxicity in Trypanosoma cruzi Brazil trypomastigotes expressing firefly luciferase infected BALB/c mouse assessed toxic symptoms at 15 mg/kg, ip measured after 5 to 10 days; format: organism-based; conditions: in vivo, time 5-10 day; in short: as §1
Structure (SMILES),Activity [1],pKa [2],selectivity ratio (in vitro [8]),further results
O=C(Cn1cnc([N+](=O)[O-])n1)Nc1cc(-c2ccc(F)cc2)on1,Active,11,,
O=C(CCn1cnc([N+](=O)[O-])n1)Nc1ccc(Oc2ccccc2)cc1,Active,14.5,,selectivity ratio (in vitro [3]): 13.5
O=C(Cn1ccnc1[N+](=O)[O-])NCc1ccccc1,,,,Activity (Trypanosoma cruzi [4]): Active; Activity (Trypanosoma cruzi [5]): Active
N#Cc1ccc(-c2ccc(NC(=O)Cn3cnc([N+](=O)[O-])n3)cc2)cc1,,13.2,490,selectivity ratio (in vitro [6]): 1190; IC50 (Trypanosoma cruzi [7]): 138 nM
O=C(Cn1cnc([N+](=O)[O-])n1)Nc1ccc(Oc2ccc(Cl)cc2)cc1,,13.6,22,IC50 (Trypanosoma cruzi [7]): 8 nM
CN(C(=O)Cn1ccnc1[N+](=O)[O-])c1ccc(C(F)(F)F)cc1,,,,selectivity ratio (in vitro [6]): 3.8
O=C(Cn1cnc([N+](=O)[O-])n1)Nc1cccc(-c2ccccc2)c1,,,,IC50 (Trypanosoma cruzi [7]): 179 nM
O=C(Cn1cnc([N+](=O)[O-])n1)Nc1ccc(Oc2ccccc2)cc1,,13.3,34,
O=C(CCn1cnc([N+](=O)[O-])n1)Nc1cccc(OCc2ccccc2)c1,Active,14,,
O=C(CCn1cnc([N+](=O)[O-])n1)Nc1cccc(-c2ccccc2)c1,Active,14,,
O=C(CCn1cnc([N+](=O)[O-])n1)Nc1cc(-c2ccc(Cl)cc2)no1,Active,9.14,,
O=C(CCn1cnc([N+](=O)[O-])n1)Nc1ccc(Oc2ccc(F)cc2)cc1,Active,14.5,,Activity (Trypanosoma cruzi [9]): Active; Activity (Trypanosoma cruzi [10]): Active; Activity [11]: Non-Toxic
O=C(CCn1cnc([N+](=O)[O-])n1)Nc1cc(-c2ccc(F)cc2)on1,,11.2,> 201,
O=C(Cn1cnc([N+](=O)[O-])n1)Nc1cc(-c2ccc(Cl)cc2)no1,Active,,,
O=C(Cn1cnc([N+](=O)[O-])n1)Nc1cccc(OCc2ccccc2)c1,,12.8,14.1,selectivity ratio (in vitro [6]): 575; selectivity ratio (in vitro [3]): 20.3; IC50 (Trypanosoma cruzi [7]): 119 nM
CN(C(=O)Cn1cnc([N+](=O)[O-])n1)c1ccc(C(F)(F)F)cc1,,,6.8,selectivity ratio (in vitro [3]): 6.8
O=C(CCn1cnc([N+](=O)[O-])n1)Nc1ccc(Oc2ccc(Cl)cc2)cc1,Active,14.5,,Activity (Trypanosoma cruzi [9]): Active; Activity [12]: Non-Toxic; Activity [13]: Toxic; selectivity ratio (in vitro [3]): 15; Activity (Trypanosoma cruzi [10]): Active
O=C(Cn1cnc([N+](=O)[O-])n1)NCc1ccc(C(F)(F)F)cc1,,12.7,20,selectivity ratio (in vitro [6]): 133; selectivity ratio (in vitro [3]): 12
O=C(Cn1cnc([N+](=O)[O-])n1)Nc1ccc(Oc2ccc(F)cc2)cc1,,13.6,35,
N#Cc1ccc(-c2ccc(NC(=O)CCn3cnc([N+](=O)[O-])n3)cc2)cc1,,14.1,,Activity (Trypanosoma cruzi [4]): Active; Activity [14]: Non-Toxic; Activity (Trypanosoma cruzi [5]): Active
